molecular target: Phosphatidylinositol 4,5-bisphosphate 3-kinase catalytic subunit gamma isoform (Homo sapiens, UniProt P48736); assay: Inhibition of PI3Kgamma after 4 hrs
Procedure, shortened: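 Recombinant PI3Kγ incubated 4 h at room temperature with or without compound at final concentrations of 3, 10, 30 and 50 μM.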

Sequence of Phosphatidylinositol 4,5-bisphosphate 3-kinase catalytic subunit gamma isoform (P48736 whole entry, canonical isoform): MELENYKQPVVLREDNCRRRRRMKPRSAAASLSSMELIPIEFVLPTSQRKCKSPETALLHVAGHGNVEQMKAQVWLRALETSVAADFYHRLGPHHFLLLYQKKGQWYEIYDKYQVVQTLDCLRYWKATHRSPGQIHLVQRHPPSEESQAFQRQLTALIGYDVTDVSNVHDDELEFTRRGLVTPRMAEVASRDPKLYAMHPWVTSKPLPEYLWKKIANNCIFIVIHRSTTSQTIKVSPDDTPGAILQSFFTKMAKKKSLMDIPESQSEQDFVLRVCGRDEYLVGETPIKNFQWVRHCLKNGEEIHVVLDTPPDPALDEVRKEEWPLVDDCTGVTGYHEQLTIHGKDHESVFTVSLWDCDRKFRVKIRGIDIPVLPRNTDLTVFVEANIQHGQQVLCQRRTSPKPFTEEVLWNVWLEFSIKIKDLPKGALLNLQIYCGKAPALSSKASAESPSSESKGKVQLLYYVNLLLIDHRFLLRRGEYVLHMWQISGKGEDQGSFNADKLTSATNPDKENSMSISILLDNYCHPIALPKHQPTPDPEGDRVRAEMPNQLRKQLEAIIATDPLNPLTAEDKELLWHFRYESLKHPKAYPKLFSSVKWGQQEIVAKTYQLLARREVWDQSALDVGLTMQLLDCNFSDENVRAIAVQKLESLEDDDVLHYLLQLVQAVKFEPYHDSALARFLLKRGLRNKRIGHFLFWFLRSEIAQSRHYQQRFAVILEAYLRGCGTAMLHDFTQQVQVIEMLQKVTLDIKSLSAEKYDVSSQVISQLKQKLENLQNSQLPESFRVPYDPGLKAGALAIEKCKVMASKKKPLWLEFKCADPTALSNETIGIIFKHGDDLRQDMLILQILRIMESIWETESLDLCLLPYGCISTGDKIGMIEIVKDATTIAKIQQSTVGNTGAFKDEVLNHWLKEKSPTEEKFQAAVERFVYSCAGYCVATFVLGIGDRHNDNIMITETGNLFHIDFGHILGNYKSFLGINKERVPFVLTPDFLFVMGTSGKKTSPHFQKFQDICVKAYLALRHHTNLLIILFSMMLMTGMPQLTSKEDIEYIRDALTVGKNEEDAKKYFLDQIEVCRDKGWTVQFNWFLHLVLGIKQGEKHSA

SMILES | IC50 [µM]
CC(=O)Oc1ccccc1C1OC(c2ccc3c(c2)OCCO3)=NN1C(C)=O (stereo unspecified) | 2.06
CC(=O)Oc1c(Cl)cc(Cl)cc1C1OC(c2ccc3c(c2)OCCO3)=NN1C(C)=O (stereo unspecified) | 1.75
CC(=O)Oc1c(Br)cc(Br)cc1C1OC(c2ccc3c(c2)OCCO3)=NN1C(C)=O (stereo unspecified) | 1.98

Next, values leading:

IC50 [µM] | SMILES
0.98 | CC(=O)Oc1ccc(Cl)cc1C1OC(c2ccc3c(c2)OCCO3)=NN1C(C)=O (stereo unspecified)
1.31 | CC(=O)Oc1ccc(Br)cc1C1OC(c2ccc3c(c2)OCCO3)=NN1C(C)=O (stereo unspecified)

tested on: T-cell; assay: Selectivity index, ratio of CC50 for lymph node T cell to IC50 for lymph node T cell; type: functional

SMILES | Ratio CC50/IC50
C/C=C/C[C@@H](C)[C@@H](O)[C@H]1C(=O)N[C@@H](CC)C(=O)N(C)CC(=O)N(C)[C@@H](CC(C)C)C(=O)N[C@@H](C(C)C)C(=O)N(C)[C@@H](CC(C)C)C(=O)N[C@@H](C)C(=O)N[C@H](C)C(=O)N(C)[C@@H](CC(C)C)C(=O)N(C)[C@@H](CC(C)C)C(=O)N(C)[C@@H](C(C)C)C(=O)N1C [CYCLOSPORINE] | 196.86
